# Test results taken from ChEMBL document CHEMBL1128548, “Synthesis and evaluation of 5-amino-5,6,7,8-tetrahydroquinolinones as potential agents for the treatment of Alzheimer's disease” (J Med Chem, 1995).
# Where “and” joins values, the source holds several entries; their conditions need not be identical. Equal values may be shown once. Calls of active or inactive are those of the source.
# How the values were obtained:
# Mus musculus [1] = assay: Active dose for reversal of Scopolamine dementia activity in mouse following s.c. administration.; assay type: functional
# Procedure, shortened: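 Male CFW mice, 15 per group (vehicle/vehicle, scopolamine/vehicle, scopolamine/drug). Scopolamine hydrobromide 3.0 mg/kg sc 30 min before training, then test compound in distilled water 5 min before. One-trial dark passive avoidance, retested 24 h later without injection or shock. Cutoff is the second-longest scopolamine/vehicle latency. Dose is active when 20% of animals exceed cutoff. Test valid if cutoff <120 s.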
# Acetylcholinesterase = molecular target: T1, Acetylcholinesterase (Rattus norvegicus, UniProt P37136); assay: Acetylcholinesterase inhibitory activity in rat striatal homogenates
# T1 sequence (P37136 whole entry): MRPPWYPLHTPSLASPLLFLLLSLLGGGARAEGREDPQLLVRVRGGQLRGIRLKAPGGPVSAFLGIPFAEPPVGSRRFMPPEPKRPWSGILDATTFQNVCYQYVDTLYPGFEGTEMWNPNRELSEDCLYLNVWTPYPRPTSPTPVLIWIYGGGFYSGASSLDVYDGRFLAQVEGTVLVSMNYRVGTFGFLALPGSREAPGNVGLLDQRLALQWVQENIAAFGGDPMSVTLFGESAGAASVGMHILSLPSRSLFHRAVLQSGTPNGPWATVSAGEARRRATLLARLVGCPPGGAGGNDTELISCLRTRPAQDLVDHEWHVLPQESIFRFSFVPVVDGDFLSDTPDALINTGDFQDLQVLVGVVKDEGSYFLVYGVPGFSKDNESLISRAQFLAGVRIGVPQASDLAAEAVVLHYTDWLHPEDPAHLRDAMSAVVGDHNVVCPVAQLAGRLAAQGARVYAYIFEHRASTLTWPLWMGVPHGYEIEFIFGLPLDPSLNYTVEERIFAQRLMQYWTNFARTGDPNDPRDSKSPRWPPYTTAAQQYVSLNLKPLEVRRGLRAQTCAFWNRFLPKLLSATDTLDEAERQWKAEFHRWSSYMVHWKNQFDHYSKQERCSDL
# Mus musculus [2] = organism: Mus musculus; assay: Active dose for reversal of Scopolamine dementia(SDDA) activity in mouse; NA =' not active'; assay type: functional, organism-based
# Procedure, shortened: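 Male CFW mice, 15 per group (vehicle/vehicle, scopolamine/vehicle, scopolamine/drug). Scopolamine hydrobromide 3.0 mg/kg sc 30 min before training, test compound in distilled water 5 min before. Step-through passive avoidance retested 24 h later without shock, recording latency. Cutoff is the second-longest scopolamine/vehicle latency. A dose is active if 20% of mice exceed the cutoff.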
Structure (SMILES),Active dose (Mus musculus [1]),IC50 (Acetylcholinesterase),Active dose (Mus musculus [2])
CC(C)=CCn1c2c(ccc1=O)C(NCCc1ccc(Cl)cc1Cl)CCC2 (stereo not given),1 mg/kg and 3 mg/kg,0.79 µM,–
Cn1c2c(ccc1=O)C(C)(N)CCC2 (stereo not given),–,> 100 µM,–
CC(C)=CCn1c2c(ccc1=O)C(NCCc1ccccc1Cl)CCC2 (stereo not given),–,0.52 µM,–
CCCn1c2c(ccc1=O)C(NCCC(C)(C)C)CCC2 (stereo not given),–,15.6 µM,–
CC(C)=CCn1c2c(ccc1=O)C(NCCc1ccc(O)cc1)CCC2 (stereo not given),–,0.4 µM,–
COc1cccc(CCNC2CCCc3c2ccc(=O)n3CC=C(C)C)c1 (stereo not given),–,1.1 µM,–
COc1ccc(CCNC2CCCc3c2ccc(=O)n3CC=C(C)C)cc1OC (stereo not given),–,1.64 µM,–
CCCn1c2c(ccc1=O)C(NCCc1c[nH]c3ccccc13)CCC2 (stereo not given),3 mg/kg,3.16 µM,–
O=c1ccc2c(n1CCc1ccccc1)CCCC2NCCc1ccc(Cl)c(Cl)c1 (stereo not given),–,50.4 µM,–
CCCn1c2c(ccc1=O)C(NCCc1ccccn1)CCC2 (stereo not given),–,4.34 µM,inactive
CC(C)=CCn1c2c(ccc1=O)C(NCCc1ccc(Cl)c(C(F)(F)F)c1)CCC2 (stereo not given),–,0.79 µM,inactive
Cn1c2c(ccc1=O)C(NCCCc1ccccc1)CCC2 (stereo not given),–,48.4 µM,–
C/C=C1\[C@H]2C=C(C)C[C@]1(N)c1ccc(=O)[nH]c1C2 [HUPERZINE A],–,0.08 µM,–
Oc1ccc2c(n1)CCCC2NCCc1ccccc1 (stereo not given),–,> 100 µM,–
Cn1c2c(ccc1=O)C(NCCc1ccccc1)CCC2 (stereo not given),1 mg/kg,18.6 µM,–
CC(C)CCn1c2c(ccc1=O)C(NCCc1ccc(Cl)c(Cl)c1)CCC2 (stereo not given),3 mg/kg,2.34 µM,–
CC(C)=CCn1c2c(ccc1=O)C(NCCc1ccc(F)c(F)c1)CCC2 (stereo not given),–,0.98 µM,–
C=CCn1c2c(ccc1=O)C(NCCc1ccc(Cl)c(Cl)c1)CCC2 (stereo not given),–,9.21 µM,–

Structure (SMILES),Active dose (Mus musculus [1]),IC50 (Acetylcholinesterase),Active dose (Mus musculus [2])
CC(C)n1c2c(ccc1=O)C(NCCc1ccc(Cl)c(Cl)c1)CCC2 (stereo not given),–,34.5 µM,–
NC1(Cc2ccccc2)CCCc2[nH]c(=O)ccc21 (stereo not given),–,> 100 µM,–
CC(C)=CCn1c2c(ccc1=O)C(NCCc1ccc(Cl)c(Cl)c1)CCC2 (stereo not given),–,0.51 µM,–
CC1(N)CCCc2nc(O)ccc21 (stereo not given),–,> 100 µM,–
CCCCCCCCCCn1c2c(ccc1=O)C(NCCc1ccc(Cl)c(Cl)c1)CCC2 (stereo not given),–,33.7 µM,–
CCCn1c2c(ccc1=O)C(NC1Cc3ccccc3C1)CCC2 (stereo not given),1 mg/kg,3.91 µM,–
CCCCCCn1c2c(ccc1=O)C(NCCc1ccc(Cl)c(Cl)c1)CCC2 (stereo not given),–,3.71 µM,–
C=C(C)Cn1c2c(ccc1=O)C(NCCc1ccc(Cl)c(Cl)c1)CCC2 (stereo not given),3 mg/kg,5.32 µM,–
CCCn1c2c(ccc1=O)C(NCCc1cccs1)CCC2.O=C(O)/C=C/C(=O)O (stereo not given),–,5.97 µM,–
CC(C)=CCn1c2c(ccc1=O)C(N)CCC2 (stereo not given),–,> 100 µM,–
O=c1ccc2c(n1Cc1ccccc1)CCCC2NCCc1ccc(Cl)c(Cl)c1 (stereo not given),–,17.3 µM,–
CC(C)=CCn1c2c(ccc1=O)C(NCCc1cc(Cl)cc(Cl)c1)CCC2 (stereo not given),–,0.8 µM,–
CC(C)=CCn1c2c(ccc1=O)C(NCCc1cc(Cl)ccc1Cl)CCC2 (stereo not given),–,1.36 µM,–
Cc1ccc(CCNC2CCCc3c2ccc(=O)n3C)cc1 (stereo not given),–,18.2 µM,–
CC(C)=CCn1c2c(ccc1=O)C(NCCc1cccc(Cl)c1)CCC2 (stereo not given),–,0.52 µM,inactive
Cn1c2c(ccc1=O)C(NCc1ccccc1)CCC2 (stereo not given),–,> 100 µM,–
Cn1c2c(ccc1=O)C(NCCc1ccc(C(F)(F)F)cc1)CCC2 (stereo not given),–,12.9 µM,–
CC(C)Cn1c2c(ccc1=O)C(NCCc1ccc(Cl)c(Cl)c1)CCC2 (stereo not given),–,23.4 µM,–
